This is an account of results in ChEMBL document CHEMBL1125409, “Synthesis and biological activity of acyclic analogues of 5,10-dideaza-5,6,7,8-tetrahydrofolic acid” (J Med Chem, 1992).

For data set [1], the system named is CCRF-CEM. Put plainly: Cytotoxicity against human lymphoblastic leukemic CCRF-CEM cell line was evaluated as the concentration required for 50% inhibition of the growth of the control value. The data set is classed as functional, cell-based. The procedure, abridged: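 CCRF-CEM cells in RPMI 1640 with 10% dialyzed FBS, 16 mM HEPES and 8 mM MOPS, seeded at 4.8×10⁴ cells/well. Duplicate wells got graded concentrations diluted from a 4 mg/mL DMSO stock. After 72 h (95% air/5% CO₂), cells were counted on a Coulter counter. IC50 was taken from dose-response curves as 50% growth inhibition versus control.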

In data set [2] the test system is CCRF-CEM. Put plainly: Compound was evaluated for reversal of growth inhibition against human lymphoblastic leukemic CCRF-CEM cells at 0.46 uM concentration and with 5 uM of Thymidine. The format is functional.
Data set [3] deals with CCRF-CEM. Put plainly: Compound was evaluated for reversal of growth inhibition against human lymphoblastic leukemic CCRF-CEM cells at 0.46 uM concentration and with 100 uM of hypoxanthine. The format is functional.
Data set [4] has as its system CCRF-CEM. Put plainly: Compound was evaluated for reversal of growth inhibition against human lymphoblastic leukemic CCRF-CEM cells at 0.46 uM concentration and with 300 uM of AICA. The format is functional.
Data set [5] is described as follows: In vivo antitumor activity against C3H mammary tumor type after intraperitoneal administration of 400 mg/kg dose given once daily for 10 days. As to conditions: ip, 240 h.
The subject of data set [6] is Mus musculus. Put plainly: In vivo antitumor activity against […] tumor type was expressed as toxic deaths/total treated mice at 50 mg/kg dose given once daily for 10 days; 2/10. The format is ADME, organism-based. Details: dose 50 mg/kg. As to conditions: 240 h.
The nature of data set [7]: In vivo antitumor activity against […] tumor type after intraperitoneal administration of 50 mg/kg dose given once daily for 10 days. The data set is classed as functional. As to conditions: ip, 240 h. An outline of the steps:
(§1)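 C3H mammary adenocarcinoma fragments (1–2 mm³) were trocar-implanted sc axillary in syngeneic C3H mice. Treatment was ip once daily for 10 days, beginning 24 h post-implant. Tumor width and length were measured one day after the final dose, with V = L(W²)/2. Growth inhibition was calculated against untreated controls, and toxicity/total was noted.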

A short description of data set [8]: In vivo antitumor activity against lymphosarcoma tumor type after intraperitoneal administration of 100 mg/kg dose given twice daily for 8 days. The data set is classed as functional. The note with it: ip, 192 h. An outline of the steps:
(§2)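 6C3HED lymphosarcoma: 1–2 mm³ fragments implanted sc by trocar in the axilla of syngeneic C3H mice. Dosing ip twice daily for 8 days, starting 24 h after implant. One day after the last dose, tumor volume was taken as L(W²)/2 and compared with controls to give % inhibition. Deaths over group size were recorded.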

Data set [9] deals with Mus musculus. Put plainly: In vivo antitumor activity against C3H mammary tumor type was expressed as toxic deaths/total treated mice at 400 mg/kg dose given once daily for 10 days; 2/10. The note with it: 240 h.
Data set [10] can be described thus: In vivo antitumor activity against […] tumor type after intraperitoneal administration of 200 mg/kg dose given once daily for 10 days. The format is functional. As to conditions: ip, 240 h. The procedure, abridged: as §1
Data set [11] has as its system Mus musculus. Put plainly: In vivo antitumor activity against 6C3HED tumor type was expressed as toxic deaths/total treated mice at 400 mg/kg dose; 2/10. Details: dose 400 mg/kg. The format is ADME, organism-based.
The nature of data set [12]: In vivo antitumor activity against lymphosarcoma tumor type after intraperitoneal administration of 200 mg/kg dose given twice daily for 8 days. As to conditions: ip, 192 h. The data set is classed as functional. The procedure, abridged:
as §2

In data set [13] the test system is Mus musculus. Put plainly: In vivo antitumor activity against lymphosarcoma tumor type was expressed as toxic deaths/total treated mice at 50 mg/kg dose given twice daily for 8 days; 0/10. The format is ADME, organism-based. Set-up: dose 50 mg/kg. As to conditions: 192 h.
The subject of data set [14] is Mus musculus. Put plainly: In vivo antitumor activity against lymphosarcoma tumor type was expressed as toxic deaths/total treated mice at 100 mg/kg dose given twice daily for 8 days; 0/9. The format is ADME, organism-based. Details: dose 100 mg/kg. As to conditions: 192 h.
Data set [15] can be described thus: In vivo antitumor activity against 6C3HED tumor type after intraperitoneal administration of 400 mg/kg. The data set is classed as functional. The note with it: ip. An outline of the steps:
as §2

In data set [16] the test system is Mus musculus. Put plainly: In vivo antitumor activity against […] tumor type was expressed as toxic deaths/total treated mice at 200 mg/kg dose given once daily for 10 days; 0/10. The data set is classed as ADME, organism-based. Details: dose 200 mg/kg. As to conditions: 240 h.
Data set [17] in a line: In vivo antitumor activity against lymphosarcoma tumor type after intraperitoneal administration of 50 mg/kg dose given twice daily for 8 days. The note with it: ip, 192 h. The data set is classed as functional. The procedure, abridged: as §2
The nature of data set [18]: In vivo antitumor activity against […] tumor type after intraperitoneal administration of 100 mg/kg dose given once daily for 10 days. The data set is classed as functional. As to conditions: ip, 240 h. The procedure, abridged: as §1
Data set [19] relates to Mus musculus. Put plainly: In vivo antitumor activity against […] tumor type was expressed as toxic deaths/total treated mice at 100 mg/kg dose given once daily for 10 days; 1/10. The data set is classed as ADME, organism-based. Details: dose 100 mg/kg. As to conditions: 240 h.

A value given as a limit tells only on which side of the number the result lay.

The term IC50 denotes the midpoint of a concentration-inhibition curve. Regarding `Nc1nc(N)c(CCCCc2csc(C(=O)N[C@@H](CCC(=O)O)C(=O)O)c2)c(O)n1`, it took 142 nM to reach half-maximal inhibition in the data set with CCRF-CEM [1] (IC50). In other words, the sub-micromolar range.
The same measure, in the same setting: to `Nc1nc(N)c(CCCCc2ccc(C(=O)N[C@@H](CCC(=O)O)C(=O)O)s2)c(O)n1` belongs 59 nM.
Same read-out and setting: then `Cc1nc(N)[nH]c(=O)c1CCCCc1ccc(C(=O)N[C@@H](CCC(=O)O)C(=O)O)cc1`, with 2330 nM.
Broadly, the Inhibition is the change of the read-out against control, counted positive when it falls. Turning to `Nc1nc(N)c(CCCNc2ccc(C(=O)N[C@@H](CCC(=O)O)C(=O)O)cc2)c(O)n1`, the Inhibition in the data set with CCRF-CEM [2] was 77%; in the data set on CCRF-CEM [3] it was 0%; with CCRF-CEM [4], 55%. In the data set on CCRF-CEM [1], the half-maximal inhibitory concentration (IC50) is 198 nM.
As for `Nc1nc(O)c(CCCCc2ccc(C(=O)N[C@@H](CCC(=O)O)C(=O)O)cc2)c(O)n1`, the IC50 in the data set with CCRF-CEM [1] was found to be 39800 nM. In other words, the double-digit micromolar range.
On the same count and under the same terms, then `Nc1nc(N)c(CCCCCCCCCC(=O)N[C@@H](CCC(=O)O)C(=O)O)c(O)n1`, with greater than 47100 nM; and `Nc1nc(N)c(CCCCc2ccc(C(=O)N[C@@H](CCC(=O)O)C(=O)O)cc2)c(N)n1`, with 42 nM; and `Nc1nc(N)c(CCCCc2ccc(C(=O)N[C@@H](CC(=O)O)C(=O)O)cc2)c(O)n1`, with greater than 48000 nM.
The same measure, in the same setting: then `Nc1nc(N)c(CCCCc2ccc(C(=O)N[C@@H](Cc3ccccc3)C(=O)O)cc2)c(O)n1`, with greater than 44500 nM.
Broadly, the inhibition in vivo is the relative decrease from the control value, in per cent. Regarding `Nc1nc(N)c(CCCCc2ccc(C(=O)N[C@@H](CCC(=O)O)C(=O)O)cc2)c(=O)[nH]1` [DIDEAZAACYCLOTETRAHYDROFOLIC ACID], the inhibition in vivo at 400 mg/kg was 78% in data set [5] and 100% in data set [15]. Besides, the Inhibition with CCRF-CEM [2] worked out at 80%; with CCRF-CEM [3], 0%; in the data set on CCRF-CEM [4], 0%. Besides, the Toxicity in the data set with Mus musculus [6] was 2; with Mus musculus [9], 2; in the data set on Mus musculus [11], 2; with Mus musculus [13] it was 0; with Mus musculus [14], 0; with Mus musculus [16], 0. Besides, the Toxicity in the data set on Mus musculus [19] is on record as 1. In addition, the inhibition in vivo at 50 mg/kg was 17% in [7] and 44% in data set [17]. Further, the results for the inhibition in vivo at 100 mg/kg in data set [8] and in [18] were 66% and 37%, respectively. For the same molecule, the inhibition in vivo at 200 mg/kg worked out at 36% in data set [10] and 92% in [12]. The same molecule displayed an IC50 in the data set on CCRF-CEM [1] of 132 nM.
`Nc1nc2c(c(=O)[nH]1)C[C@@H](CCc1ccc(C(=O)N[C@@H](CCC(=O)O)C(=O)O)cc1)CN2` [LOMETREXOL] returned a concentration for half-maximal inhibition (IC50) with CCRF-CEM [1] of 16 nM.
